Measured values of several laboratories.
Lines come from different studies, so protocols differ.
Cell line: PC-3
Read-out: cell growth or viability

CS(=O)(=O)NCCCCN=C=S
IC50 (MTT; 24 h): 25.4 µM

COc1cc(C(=O)c2nc(-c3cccc4[nH]cnc34)c[nH]2)cc(OC)c1OC
IC50 (MTS; 72 h): 0.0158 µM

CC(C)c1ccc(/C=C2\N=C(SCC(=O)O)N(c3ccccc3)C2=O)cc1
IC50 (MTT): 50 µg/mL

CC1(P2(=O)CCCCC2)CCCCC1
IC50 (MTT; 72 h): > 100 µM

CC(=NNC(=O)c1cc(-c2ccccc2)n(-c2ccc(S(N)(=O)=O)cc2)n1)c1ccc(Br)cc1
IC50 (fluorescence; 48 h): 48 µM

O=c1[nH]cc(F)c(=O)[nH]1
IC50 (MTT; 72 h): > 360 µM

COc1ccc(C=NNC(=O)c2cc(-c3ccccc3)n(-c3ccc(S(N)(=O)=O)cc3)n2)cc1OC
IC50 (fluorescence; 48 h): 27.1 µM

COc1cc(C(=O)c2nc(-c3cccc4[nH]ccc34)c[nH]2)cc2c1OCO2
IC50 (MTS; 72 h): 0.005 µM

CC(C)Cc1ccc([C@H](C)C(=O)O)cc1
IC50 (SRB; 72 h): 553 µM

NS(=O)(=O)c1ccc(-n2nc(-c3nnc(S)o3)cc2-c2ccccc2)cc1
IC50 (fluorescence; 48 h): 51.2 µM

COc1cc(C(=O)c2nc(-c3cccc4[nH]nnc34)c[nH]2)cc(OC)c1OC
IC50 (MTS; 72 h): 0.0203 µM

COc1cc(C=NNC(=O)c2cc(-c3ccccc3)n(-c3ccc(S(N)(=O)=O)cc3)n2)cc(OC)c1OC
IC50 (fluorescence; 48 h): 33.4 µM

COc1cccc2c1C(=O)c1c(O)c3c(c(O)c1C2=O)C[C@@](O)(C(=O)CO)C[C@@H]3O[C@H]1C[C@H](N)[C@H](O)[C@H](C)O1
IC50 (MTT): 4.81 µg/mL

NS(=O)(=O)c1ccc(-n2nc(-c3nnc(CCl)o3)cc2-c2ccccc2)cc1
IC50 (fluorescence; 48 h): 36.2 µM

COc1cc(C(=O)c2nc(-c3cccc4cc[nH]c34)c[nH]2)cc(OC)c1OC
IC50 (MTS; 72 h): 0.0316 µM

COc1cccc2c1C(=O)c1c(O)c3c(c(O)c1C2=O)C[C@@](O)(C(=O)CO)C[C@@H]3O[C@H]1C[C@H](N)[C@H](O)[C@H](C)O1
IC50 (MTT; 72 h): 0.3 µM

COc1cc(C(=O)c2nc(-c3cccc4c3CCN4)c[nH]2)cc(OC)c1OC
IC50 (MTS; 72 h): 0.022 µM

NS(=O)(=O)c1ccc(-n2nc(C(=O)NN=Cc3ccccc3O)cc2-c2ccccc2)cc1
IC50 (fluorescence; 48 h): 18 µM

O[C@@H]1[C@@H](O)[C@H](Nc2cc3cccnc3c3ncccc23)OC[C@H]1O
IC50 (MTT; 48 h, dark): 3.9 µM
